In PMC11253529 (iScience, 2024):
Like-named read-outs stand apart in the source and are kept apart here.

Key:
P. aeruginosa ATCC27853 = settings: MHII medium, previously determined values, ref Krämer et al.[35], cited from earlier work
A. flavus ATCC9170 = settings: MHII medium; previously determined values; ref Krämer et al.[35]; cited from earlier work
E. coli ATCC35218 = settings: previously determined values, ref Krämer et al.[35], cited from earlier work
C. albicans FH2173 = settings: MHII medium; previously determined values; ref Krämer et al.[35]; cited from earlier work
M. smegmatis ATCC607 = settings: MHII medium; previously determined values; ref Krämer et al.[35]; cited from earlier work
intracellular Ca^2+ = test: Intracellular Ca2+ induction assay; type: cell-based, human; settings: 2.5 μg/mL; Fluo-8 pre-treated HEK293T cells; fluorescence imaging; n = 3
Summary of the method: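 HEK293T cells (2 × 10^4/well, poly-D-lysine plates) were cultured 24 h at 37°C, then loaded with 4 μM Fluo-8-AM in HBSS for 1 h at 37°C and switched to HBSS. After peptide addition, confocal high-content images were taken every second for 20 s. Cells above a fluorescence threshold set from pre-treatment cells were counted against untreated cells. The positive control was 5 μM ionomycin.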

[1] = system: S. aureus (MRSA) ATCC33592; settings: MHII medium; previously determined values; ref Krämer et al.[35]; cited from earlier work
pea aphids = settings: feeding assay; cited from earlier work

For FFGAIAKLAMK [Checacin 1^1−11], the “MIC, P. aeruginosa ATCC27853” value (P. aeruginosa ATCC27853) is listed as >50 µM, the “MIC, A. flavus ATCC9170” value (A. flavus ATCC9170) is listed as >50 µM and the “MIC, E. coli ATCC35218, MHC medium (in brackets)” value (“MIC … (in brackets)” below) (E. coli ATCC35218) is listed as >50 (>50) μM. For the same substance, the “MIC, E. coli ATCC35218, MHII medium” value (E. coli ATCC35218) was >50 (>50) μM, the “MIC, C. albicans FH2173” value (C. albicans FH2173) was >50 µM and the “MIC, M. smegmatis ATCC607” value (M. smegmatis ATCC607) was >50 µM. The “Induction of intracellular Ca^2+ levels” value (intracellular Ca^2+) was “the only exceptions” and the “MIC, S. aureus (MRSA) ATCC33592” value [1] was >50 µM.
In the case of FFGAIAKLAMKFLPAIYKQIQ [Checacin 1^1−21], the “MIC, P. aeruginosa ATCC27853” value (P. aeruginosa ATCC27853) is given as >50 µM, the “MIC, A. flavus ATCC9170” value (A. flavus ATCC9170) is given as >50 µM and the “MIC … (in brackets)” value (E. coli ATCC35218) is given as >50 (>50) μM. The “MIC, E. coli ATCC35218, MHII medium” value (E. coli ATCC35218) was >50 (>50) μM, the “MIC, C. albicans FH2173” value (C. albicans FH2173) was >50 µM and the “MIC, M. smegmatis ATCC607” value (M. smegmatis ATCC607) was >50 µM. The “MIC, S. aureus (MRSA) ATCC33592” value [1] was 12.5 µM.
In the case of “FFGAIAKLAMKFLPAIYKQIQKKRK-Amidation [Checacin 1]”, the “MIC, P. aeruginosa ATCC27853” value (P. aeruginosa ATCC27853) is given as 12.5 µM, the “MIC, P. aeruginosa ATCC27853” value (P. aeruginosa ATCC27853; listed as checacin 1) is given as “inhibited to various degrees” and the “MIC, A. flavus ATCC9170” value (A. flavus ATCC9170) is given as 50 µM. The “MIC … (in brackets)” value (E. coli ATCC35218) was 1.6 µM, the “MIC, C. albicans FH2173” value (C. albicans FH2173) was 6.25 µM and the “MIC, M. smegmatis ATCC607” value (M. smegmatis ATCC607) was 25 µM. The “Insecticidal activity in aphid feeding assays” value (pea aphids) was “insecticidal activity in aphid feeding assays, but only after 72 h” and the “MIC, S. aureus (MRSA) ATCC33592” value [1] was 1.56 µM.
For “FLPAIYKQIQKKRK-Amidation [Checacin 1^12−25]”, the “MIC, P. aeruginosa ATCC27853” value (P. aeruginosa ATCC27853) is listed as >50 µM, the “MIC, A. flavus ATCC9170” value (A. flavus ATCC9170) is listed as >50 µM and the “MIC … (in brackets)” value (E. coli ATCC35218) is listed as >50 (>50) μM. For the same substance, the “MIC, E. coli ATCC35218, MHII medium” value (E. coli ATCC35218) was >50 (>50) μM, the “MIC, C. albicans FH2173” value (C. albicans FH2173) was >50 µM and the “MIC, M. smegmatis ATCC607” value (M. smegmatis ATCC607) was >50 µM. For the same substance, the “Induction of intracellular Ca^2+ levels” value (intracellular Ca^2+) was “the only exceptions” and the “MIC, S. aureus (MRSA) ATCC33592” value [1] was >50 µM.
